The subject of assay [1] is L5178Y. As to the kind of experiment: Cytotoxicity against L5178y cells at 10 ug/ml after 72 hrs by MTT assay. In kind it is functional, cell-based. The essentials: (§1)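 Cells exposed 72 h to a range of concentrations; viability by MTT colorimetric read at 595 nm after overnight incubation at 37 °C. PC12 grown in DMEM/10% FCS/5% horse serum; HeLa and L5178y in RPMI 1640/10% FCS; all at 37 °C, 5% CO2.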

Assay [2] concerns PC-12. As to the kind of experiment: Cytotoxicity against PC12 cells at 10 ug/ml after 72 hrs by MTT assay. The class given is functional, cell-based. The essentials: as §1
For orientation: Formazan colour is commonly taken as a measure of viable cells.

In assay [3] the test system is PC-12. As to the kind of experiment: Effect on 5-HT/CaCl2 induced increase in intracellular calcium level in PC12 cells pretreated for 5 mins at 1 ug/ml after 20 mins in relative to control. The class given is functional. The essentials:
(§2)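 Cells on poly-L-lysine coverglass, loaded with 10 μM fura-2-AM (1 h, 37 °C), washed, held 1 h. In Ca2+/Mg2+-free Locke's solution pH 7.4, 1 μg/ml compound added for 5 min, then 200 μM 5-HT plus 2.5 mM CaCl2 at 10 min. 340/380 nm ratio recorded ≥20 min; rise vs 0.1% DMSO or water control set to 100%; three independent experiments, mean ± SD.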
For orientation: A change in cytosolic calcium serves as a functional read-out for many receptors and channels.

Assay [4] has as its system HeLa. Kind of assay: Cytotoxicity against HeLa cells at 10 ug/ml after 72 hrs by MTT assay. The class given is functional, cell-based. Conditions: Homo sapiens. The essentials: as §1
In assay [5] the test system is HEK293. Kind of assay: Effect on 5-HT/CaCl2 induced increase in intracellular calcium level in HEK cells pretreated for 5 mins at 1 ug/ml after 20 mins in relative to control. The class given is functional, cell-based. Particulars: Homo sapiens. The essentials: as §2
Assay [6] relates to Suberites domuncula. Kind of assay: Effect on 5-HT/CaCl2 induced increase in intracellular calcium level in Suberites domunculas sponge cell pretreated for 5 mins at 1 ug/ml in relative to control.
The test system of assay [7] is Neuron. As to the kind of experiment: Effect on NMDA/CaCl2 induced increase in intracellular calcium level in rat neuronal cells pretreated for 5 mins at 10 ug/ml after 20 mins in relative to control. The class given is functional. The essentials:
(§3)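 Rat cortical neurons were fura-2-loaded (4 μM, 1 h, 37 °C) and preincubated 5 min with 0.1, 1 or 10 µg/ml compound in Ca/Mg-free Locke's, pH 7.4. They were stimulated at 10 min with 200 µM NMDA plus 2.5 mM CaCl2. The fura-2 340/380 ratio change was followed for 20 min and set relative to the vehicle control (100%).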

The nature of assay [8]: Effect on 5-HT/CaCl2 induced increase in intracellular calcium level in rat primary neuronal cells pretreated for 5 mins at 0.1 ug/ml after 20 mins in relative to control. In kind it is functional, Primary neuron. The essentials: (§4)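 Rat cortical neurons from E17–18 Wistar embryos were grown serum-free on poly-L-lysine glass. They were loaded with 4 μM fura-2-AM for 1 h at 37 °C. Cells were preincubated 5 min with compound (0.01–10 µg/ml) in Ca/Mg-free Locke's, pH 7.4. 200 µM 5-HT plus 2.5 mM CaCl2 was added at 10 min. The 340/380 ratio increase was imaged over 20 min as % of DMSO/water control, ±SD of 3–5 experiments, ~90 cells each.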

Assay [9] relates to Primary neuron. As to the kind of experiment: Effect on 5-HT/CaCl2 induced increase in intracellular calcium level in rat primary neuronal cells pretreated for 5 mins at 0.1 ug/ml after 10 mins. In kind it is functional, cell-based.
Assay [10] deals with Primary neuron. As to the kind of experiment: Effect on 5-HT/CaCl2 induced increase in intracellular calcium level in rat primary neuronal cells pretreated for 5 mins at 10 ug/ml after 20 mins in relative to control. The class given is functional, cell-based. Summed up: as §4
For assay [11], the system named is Neuron. Kind of assay: Effect on NMDA/CaCl2 induced increase in intracellular calcium level in rat neuronal cells pretreated for 5 mins at 1 ug/ml after 20 mins in relative to control. The class given is functional. Summed up: as §3
The test system of assay [12] is Neuron. As to the kind of experiment: Effect on NMDA/CaCl2 induced increase in intracellular calcium level in rat neuronal cells pretreated for 5 mins at 0.1 ug/ml after 20 mins in relative to control. The class given is functional. Summed up: as §3
A short description of assay [13]: Effect on 5-HT/CaCl2 induced increase in intracellular calcium level in rat primary neuronal cells pretreated for 5 mins at 0.03 ug/ml after 20 mins in relative to control. In kind it is functional, Primary neuron. Summed up:
as §4

The subject of assay [14] is Neuron. Kind of assay: Effect on L-glutamic acid/CaCl2 induced increase in intracellular calcium level in rat neuronal cells pretreated for 5 mins at 1 ug/ml after 20 mins in relative to control. The class given is functional. Summed up:
(§5)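 Rat cortical neurons were loaded with 4 μM fura-2-AM, then preincubated 5 min with 0.1, 1 or 10 µg/ml compound in Ca/Mg-free Locke's, pH 7.4. 200 µM L-glutamic acid plus 2.5 mM CaCl2 was added at 10 min. The 340/380 nm ratio increase was recorded over 20 min and expressed as % of vehicle control.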

Assay [15] relates to Suberites domuncula. As to the kind of experiment: Effect on 5-HT/CaCl2 induced increase in intracellular calcium level in Suberites domunculas sponge cell pretreated for 5 mins at 0.1 ug/ml in relative to control.
The nature of assay [16]: Effect on 5-HT/CaCl2 induced increase in intracellular calcium level in rat primary neuronal cells pretreated for 5 mins at 0.3 ug/ml after 20 mins in relative to control. The class given is functional, Primary neuron. The essentials: as §4
Assay [17] deals with Neuron. Kind of assay: Effect on L-glutamic acid/CaCl2 induced increase in intracellular calcium level in rat neuronal cells pretreated for 5 mins at 10 ug/ml after 20 mins in relative to control. In kind it is functional. The essentials: as §5
Assay [18] deals with Primary neuron. Kind of assay: Effect on 5-HT/CaCl2 induced increase in intracellular calcium level in rat primary neuronal cells pretreated for 5 mins at 0.01 ug/ml after 20 mins in relative to control. The class given is functional, cell-based. Summed up:
as §4

The test system of assay [19] is Primary neuron. Kind of assay: Effect on 5-HT/CaCl2 induced increase in intracellular calcium level in rat primary neuronal cells pretreated for 5 mins at 3 ug/ml after 20 mins in relative to control. In kind it is functional, cell-based. Summed up: as §4
Assay [20] has as its system Neuron. As to the kind of experiment: Effect on L-glutamic acid/CaCl2 induced increase in intracellular calcium level in rat neuronal cells pretreated for 5 mins at 0.1 ug/ml after 20 mins in relative to control. In kind it is functional. Summed up:
as §5

Assay [21] in a line: Effect on 5-HT/CaCl2 induced increase in intracellular calcium level in rat primary neuronal cells pretreated for 5 mins at 1 ug/ml after 20 mins in relative to control. In kind it is functional, Primary neuron. Summed up: as §4

The source made the active and inactive calls. The calls are words filed in the database; no cut-off is given here.

Turning to `C[N+]1(C)C[C@H](OC(=O)c2cc(Br)c[nH]2)C[C@@H]1C(=O)[O-]` [DAMITURICIN], the Activity entry is “Not toxic” in assay [1], “Not toxic” in assay [2], 43.8% in assay [3] and “Not toxic” in assay [4]. Also, the outcome in assay [5] was inactive.

Regarding `O=C(O[C@@H]1CCN[C@@H](C(=O)O)C1)c1cc(Br)c[nH]1` [DAMIPIPECOLIN], the outcome in assay [6], in assay [10], in assay [15], in assay [18] and in assay [19] was inactive. The Activity in [7] is 105.9%; in assay [1], “Not toxic”; in assay [8] it was 11.2%; in assay [2], “Not toxic”; in [4], “Not toxic”; in [11], 70.4%. The Activity in assay [12] was 114.1%; in assay [13], 71.6%; in [14] it was 90.5%; in [16] it was 29.7%; in assay [17] it was 96.6%; in assay [20], 83.3%. In addition, the Activity in [21] is recorded as 38%. In [9], the outcome was Active.
